We go through one compound from ChEMBL document CHEMBL2331117 (J Med Chem, 2013).

Series [1] relates to Mus musculus. Nature of the series: In vivo inhibition of mTORC2-mediated phosphorylation of AKT at serine 473 in human PC3 cells xenografted into athymic nude mouse at 100 mg/kg, po after 24 hrs by Western blotting analysis relative to control. The settings on record: PC-3, 24 h. The class given is functional. In a few lines:
(§1)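 PC-3 cells grown in DMEM with 20% FBS were implanted subcutaneously at 3 × 10^6 cells in ice-cold HBSS into the hindflank of 5−8 week old male nude mice. At tumor size 200−500 mg, mice received a single oral dose of 100 mg/kg. Plasma and tumors were collected at 1, 4, 8, 16, 24 and 32 h. Tumor lysates from each group (n = 5) were pooled. Phospho-proteins were quantified by Western blot and normalized to α-tubulin.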
(Xenograft models place foreign cells or tissue in a host animal.)

Series [2] concerns Mus musculus. Kind of series: In vivo inhibition of mTORC1-mediated phosphorylation of 4EBP1 at ([…]) in human PC3 cells xenografted into athymic nude mouse at 100 mg/kg, po after 32 hrs by Western blotting analysis relative to control. Type of series: functional. The conditions noted are these: PC-3, 32 h. In a few lines: as §1
Series [3] can be described thus: Drug uptake in tumor of athymic mouse xenografted with human PC3 cells at 100 mg/kg, po after 8 hrs. Type of series: ADME, organism-based, Neoplasm, PC-3. Details: dose 100 mg/kg, route oral. The conditions noted are these: read-out: Drug uptake. In a few lines:
(§2)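 PC-3 cells (3 × 10⁶, passages 10–14, in ice-cold HBSS) were implanted sc in 5–8 week old male nude mice. Tumors of 200–500 mg received a single oral 100 mg/kg dose. Plasma and tumor were collected at 1, 4, 8, 16, 24 and 32 h and homogenized in buffer. Lysates were pooled per group (n = 5), and phospho-proteins were measured by Western blot normalized to α-tubulin.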

In series [4] the target is Vascular endothelial growth factor receptor 2 (Homo sapiens, UniProt P35968). Kind of series: Inhibition of KDR (unknown origin).
For series [5], the system named is Mus musculus. Nature of the series: In vivo inhibition of mTORC2-mediated phosphorylation of AKT at […] in human MCF7 cells xenografted into athymic nude mouse at 100 mg/kg, po after 24 hrs by Western blotting analysis relative to control. The class given is functional. The settings on record: MCF7, 24 h. A digest of the protocol:
(§3)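 MCF-7 cells (DMEM, 10% FBS) were implanted subcutaneously at 5 × 10^6 cells in 50% cold HBSS/50% growth-factor-reduced matrigel into the hindflank of 5−8 week old female nude mice. At tumor size 40−150 mg, mice received a single oral dose of 100 mg/kg. Tumor lysates were pooled per group. Phospho-AKT (S473, T308), p70S6K (T389), S6 (S240/244) and 4E-BP1 (T37/46) were measured by Western blot normalized to α-tubulin.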

Series [6] has as its system Mus musculus. Kind of series: In vivo inhibition of mTORC2-mediated phosphorylation of AKT at […] in human MCF7 cells xenografted into athymic nude mouse at 100 mg/kg, po after 16 hrs by Western blotting analysis relative to control. Type of series: functional. The conditions noted are these: MCF7, 16 h. In a few lines:
as §3

The nature of series [7]: Volume of distribution at steady state in cynomolgus monkey at 3 mg/kg, iv. The settings on record: in vivo, read-out: Vdss. The class given is ADME, organism-based, Macaca fascicularis. Set-up: dose 3 mg/kg, route intravenous.
The test system of series [8] is Mus musculus. Kind of series: In vivo inhibition of mTORC2-mediated phosphorylation of AKT at […] in human MCF7 cells xenografted into athymic nude mouse at 100 mg/kg, po after 4 hrs by Western blotting analysis relative to control. The class given is functional. The settings on record: MCF7, 4 h. A digest of the protocol: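 Human MCF-7 cells were implanted subcutaneously into the hindflank of female nude mice aged 5−8 weeks, at 5 × 10^6 cells in 50% cold HBSS/50% growth-factor-reduced matrigel. At a tumor size of 40−150 mg, mice got one oral dose. Tumor lysates were pooled per group. Phospho-AKT (T308) was read by Western blot and normalized to α-tubulin.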

The nature of series [9]: Drug uptake in tumor of athymic mouse xenografted with human PC3 cells at 100 mg/kg, po after 4 hrs. The class given is ADME, organism-based, Neoplasm, PC-3. Set-up: dose 100 mg/kg, route oral. The conditions noted are these: read-out: Drug uptake. A digest of the protocol: as §2
For series [10], the target named is Cytochrome P450 2D6 (Homo sapiens, UniProt P10635). Nature of the series: Inhibition of CYP2D6 (unknown origin). The class given is ADME.
Series [11] can be described thus: AUC (0 to infinity) in Beagle dog at 3 mg/kg, po. The class given is ADME, organism-based, Canis lupus familiaris. Details: time infinity, dose 3 mg/kg, route oral. The conditions noted are these: plasma. A digest of the protocol: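 Single-dose PK: female athymic nude mice (10 mg/kg), female CD rats and male beagle dogs (3 mg/kg), male cynomolgus monkeys (3 mg/kg), given iv and by oral gavage. Solution in EPW (5% ethanol/45% PEG400/water), with 1:2 HCl (m/m) for mouse, rat and dog and 1:1.5 HCl (m/m) for monkey. Plasma levels followed over 24 h.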

Series [12] deals with Focal adhesion kinase 1 (Homo sapiens, UniProt Q05397). Kind of series: Inhibition of FAK (unknown origin). A digest of the protocol: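 Part of a 141-protein-kinase selectivity panel run either in house or by an outside contract lab. IC50 is reported as the average of at least two determinations.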
A short description of series [13]: Oral bioavailability in Beagle dog at 3 mg/kg. Type of series: ADME, organism-based, Canis lupus familiaris. The conditions noted are these: in vivo. In a few lines:
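For single-dose PK, compound was given intravenously and by oral gavage as a solution in EPW (5% ethanol/45% PEG400/water + 1:2 HCl m/m). Doses were 10 mg/kg in female athymic nude mice and 3 mg/kg in female CD rats and male beagle dogs.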

Sequence of Cytochrome P450 2D6 (P10635 whole entry): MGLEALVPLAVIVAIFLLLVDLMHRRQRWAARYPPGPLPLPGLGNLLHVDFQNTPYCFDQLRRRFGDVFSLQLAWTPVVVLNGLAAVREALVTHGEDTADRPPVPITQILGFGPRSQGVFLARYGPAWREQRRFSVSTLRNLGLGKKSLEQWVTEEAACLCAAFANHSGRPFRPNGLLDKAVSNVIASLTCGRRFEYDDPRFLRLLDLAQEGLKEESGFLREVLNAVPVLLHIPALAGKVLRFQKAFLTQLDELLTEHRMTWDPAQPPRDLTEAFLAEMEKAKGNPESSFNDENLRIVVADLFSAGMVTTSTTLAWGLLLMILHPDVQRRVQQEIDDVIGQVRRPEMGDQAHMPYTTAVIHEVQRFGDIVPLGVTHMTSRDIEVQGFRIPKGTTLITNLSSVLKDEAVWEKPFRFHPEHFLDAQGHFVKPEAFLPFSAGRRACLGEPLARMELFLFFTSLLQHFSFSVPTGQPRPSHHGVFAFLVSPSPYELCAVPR
Sequence of Focal adhesion kinase 1 (Q05397 whole entry): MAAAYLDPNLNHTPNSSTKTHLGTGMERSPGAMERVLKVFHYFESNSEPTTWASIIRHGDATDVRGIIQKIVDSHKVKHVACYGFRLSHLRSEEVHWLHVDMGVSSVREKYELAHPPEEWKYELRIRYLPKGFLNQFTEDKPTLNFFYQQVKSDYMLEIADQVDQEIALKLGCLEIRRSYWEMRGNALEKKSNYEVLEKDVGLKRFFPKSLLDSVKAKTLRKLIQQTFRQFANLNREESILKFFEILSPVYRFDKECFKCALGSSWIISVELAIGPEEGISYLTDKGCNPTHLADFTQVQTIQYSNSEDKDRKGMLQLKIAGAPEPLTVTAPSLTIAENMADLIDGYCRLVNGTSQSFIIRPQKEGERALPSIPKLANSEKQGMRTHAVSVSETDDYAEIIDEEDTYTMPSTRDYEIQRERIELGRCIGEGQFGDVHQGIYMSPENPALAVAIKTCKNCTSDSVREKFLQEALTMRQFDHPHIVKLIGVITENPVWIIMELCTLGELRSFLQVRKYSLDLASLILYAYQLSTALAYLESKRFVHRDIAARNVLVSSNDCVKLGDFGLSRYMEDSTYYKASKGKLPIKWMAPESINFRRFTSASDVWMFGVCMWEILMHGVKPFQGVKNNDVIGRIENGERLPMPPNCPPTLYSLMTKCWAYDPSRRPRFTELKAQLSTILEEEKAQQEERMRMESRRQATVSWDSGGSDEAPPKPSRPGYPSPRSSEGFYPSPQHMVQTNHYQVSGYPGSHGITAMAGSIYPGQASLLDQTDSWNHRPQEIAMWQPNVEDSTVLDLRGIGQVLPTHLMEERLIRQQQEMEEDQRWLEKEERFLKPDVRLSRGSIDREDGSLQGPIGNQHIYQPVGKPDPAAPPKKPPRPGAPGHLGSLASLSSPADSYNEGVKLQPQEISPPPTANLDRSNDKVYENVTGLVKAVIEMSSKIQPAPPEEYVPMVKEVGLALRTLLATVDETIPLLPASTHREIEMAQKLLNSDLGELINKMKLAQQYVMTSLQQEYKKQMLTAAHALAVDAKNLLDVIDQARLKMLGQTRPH
Sequence of Vascular endothelial growth factor receptor 2 (P35968 whole entry): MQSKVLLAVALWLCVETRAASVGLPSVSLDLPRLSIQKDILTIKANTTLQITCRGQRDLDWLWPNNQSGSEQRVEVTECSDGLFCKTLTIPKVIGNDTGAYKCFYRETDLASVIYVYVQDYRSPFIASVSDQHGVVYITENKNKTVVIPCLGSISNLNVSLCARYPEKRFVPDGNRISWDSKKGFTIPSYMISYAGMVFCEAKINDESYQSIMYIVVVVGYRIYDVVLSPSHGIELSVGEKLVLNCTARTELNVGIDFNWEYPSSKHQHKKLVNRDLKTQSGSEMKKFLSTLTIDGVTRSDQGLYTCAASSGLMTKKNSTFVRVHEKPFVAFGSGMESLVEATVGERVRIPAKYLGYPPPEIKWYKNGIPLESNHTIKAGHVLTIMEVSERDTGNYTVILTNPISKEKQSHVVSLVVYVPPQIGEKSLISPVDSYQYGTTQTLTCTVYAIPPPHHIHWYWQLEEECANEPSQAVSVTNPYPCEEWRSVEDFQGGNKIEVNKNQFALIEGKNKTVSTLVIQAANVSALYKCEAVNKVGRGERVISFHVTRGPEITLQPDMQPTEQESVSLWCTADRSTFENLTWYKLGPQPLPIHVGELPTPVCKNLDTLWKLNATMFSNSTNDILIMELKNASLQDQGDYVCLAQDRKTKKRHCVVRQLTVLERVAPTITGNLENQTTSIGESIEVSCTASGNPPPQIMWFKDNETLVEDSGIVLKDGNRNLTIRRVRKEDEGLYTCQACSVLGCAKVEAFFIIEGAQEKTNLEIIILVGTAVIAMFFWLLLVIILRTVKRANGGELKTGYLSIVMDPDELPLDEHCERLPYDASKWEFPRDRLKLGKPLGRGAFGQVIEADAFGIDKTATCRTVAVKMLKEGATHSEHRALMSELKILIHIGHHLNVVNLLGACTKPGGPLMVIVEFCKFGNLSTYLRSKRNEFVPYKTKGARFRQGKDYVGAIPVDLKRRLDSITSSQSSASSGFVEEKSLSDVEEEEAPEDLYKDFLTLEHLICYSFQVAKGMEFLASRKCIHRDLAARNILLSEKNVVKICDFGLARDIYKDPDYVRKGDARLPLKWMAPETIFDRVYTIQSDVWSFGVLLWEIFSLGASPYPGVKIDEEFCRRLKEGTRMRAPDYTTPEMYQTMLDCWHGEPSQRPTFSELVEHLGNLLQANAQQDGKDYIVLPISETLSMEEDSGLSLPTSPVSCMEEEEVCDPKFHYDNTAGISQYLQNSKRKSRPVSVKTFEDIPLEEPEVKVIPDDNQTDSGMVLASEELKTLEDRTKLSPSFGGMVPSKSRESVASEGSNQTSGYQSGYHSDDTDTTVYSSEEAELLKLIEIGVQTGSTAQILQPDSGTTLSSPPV

For `Cc1c(C(=O)N2CCOc3ccc(-c4ccc(N)nc4)cc3C2)ccc(S(C)(=O)=O)c1F`, the inhibition in vivo at 100 mg/kg in series [1] was 5%; in [2], 33%; in series [5], -39%; in [6], 43%; in series [8], 13%. Also, in [3], the concentration at 8 h is 25.5 µM. The 50% inhibitory concentration (IC50) in series [4] and in series [12] was greater than 3.5 µM each time. For the same compound, the Vd in [7] is 6.42 L/kg. In addition, the concentration at 4 h in [9] is 18.6 µM. For the same compound, the INH in [10] was greater than 20 µM. For the same compound, the AUC(0-inf) in series [11] turned out to be 7.66 µM·h. For the same compound, the bioavailability in series [13] worked out at 69.6%.

What is called inhibition in vivo is the drop in the measured response relative to a control, in per cent. By IC50 is commonly meant the concentration that inhibits the measured activity by half. Broadly, the AUC(0-inf) is the area under the concentration-time curve extrapolated to infinity. As usually defined, the bioavailability is dose-corrected exposure relative to a reference, in per cent.
